Measured values taken from ChEMBL document CHEMBL4041517 (Eur J Med Chem, 2017).
pIC50: −log10 of the molar value.

Legend:
[1] = target: T1, Amine oxidase [flavin-containing] B (Homo sapiens, UniProt P27338); assay: Inhibition of recombinant human MAO-B using kynuramine as substrate by fluorescence spectrophotometry
T1 sequence (P27338 whole entry): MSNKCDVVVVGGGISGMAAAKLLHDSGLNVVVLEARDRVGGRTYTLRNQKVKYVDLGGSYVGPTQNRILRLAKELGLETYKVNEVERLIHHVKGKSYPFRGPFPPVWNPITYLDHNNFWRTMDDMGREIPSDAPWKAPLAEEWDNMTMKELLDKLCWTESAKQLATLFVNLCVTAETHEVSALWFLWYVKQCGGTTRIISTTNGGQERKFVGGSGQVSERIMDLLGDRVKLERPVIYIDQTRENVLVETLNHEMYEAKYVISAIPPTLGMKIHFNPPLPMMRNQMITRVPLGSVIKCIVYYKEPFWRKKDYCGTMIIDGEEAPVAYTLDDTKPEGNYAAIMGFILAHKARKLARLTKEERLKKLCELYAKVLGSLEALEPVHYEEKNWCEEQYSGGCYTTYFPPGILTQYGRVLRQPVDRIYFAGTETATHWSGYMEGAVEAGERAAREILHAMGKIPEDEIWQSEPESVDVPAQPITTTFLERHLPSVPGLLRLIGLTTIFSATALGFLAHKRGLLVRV

[2] = target: T2, Amine oxidase [flavin-containing] A (Homo sapiens, UniProt P21397); assay: Inhibition of recombinant human MAO-A using kynuramine as substrate by fluorescence spectrophotometry
T2 sequence (P21397 whole entry): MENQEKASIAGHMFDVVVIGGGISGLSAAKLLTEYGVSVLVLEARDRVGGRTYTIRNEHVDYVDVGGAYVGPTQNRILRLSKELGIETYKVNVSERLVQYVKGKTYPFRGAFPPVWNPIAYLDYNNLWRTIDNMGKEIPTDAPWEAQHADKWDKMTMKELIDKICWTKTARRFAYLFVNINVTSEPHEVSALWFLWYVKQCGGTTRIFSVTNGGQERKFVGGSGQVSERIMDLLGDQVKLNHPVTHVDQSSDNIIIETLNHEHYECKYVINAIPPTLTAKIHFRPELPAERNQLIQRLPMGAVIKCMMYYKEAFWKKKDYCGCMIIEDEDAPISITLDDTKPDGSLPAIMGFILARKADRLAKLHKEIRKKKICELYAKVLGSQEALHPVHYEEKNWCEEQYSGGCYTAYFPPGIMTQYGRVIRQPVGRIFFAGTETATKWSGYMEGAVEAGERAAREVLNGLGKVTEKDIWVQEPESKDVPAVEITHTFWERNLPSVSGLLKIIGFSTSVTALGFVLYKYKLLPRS

[3] = species on record: Homo sapiens; assay: Selectivity index, ratio of IC50 for recombinant human MAO-A to IC50 for recombinant human MAO-B
Method in brief: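 Ratio of IC50 for MAO-A to IC50 for MAO-B. Each IC50 is the mean of triplicate fluorometric kynuramine-oxidation determinations on the recombinant human enzymes.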

[4] = target: T1, Amine oxidase [flavin-containing] B; assay: Reversible inhibition of recombinant human MAO-B assessed as residual activity pre-incubated at 4 times IC50 for 15 mins followed by dialysis for 24 hrs and subsequent kynuramine addition measured after 20 mins by fluorescence spectrophotometric analysis relative to untreated control
Method in brief: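 Recombinant MAO-B is preincubated with inhibitor for 15 min at 37 °C, then dialysed for 24 h at 4 °C. It is then diluted two-fold by adding kynuramine (50 final) and incubated 20 min at 37 °C. 4-Hydroxyquinoline is read fluorometrically. Residual activity is compared with an inhibitor-free dialysed control; triplicates, mean ± SD. (R)-Deprenyl is run the same way.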

[5] = target: T1, Amine oxidase [flavin-containing] B; assay: Reversible inhibition of recombinant human MAO-B assessed as residual activity pre-incubated at 4 times IC50 for 15 mins followed by kynuramine addition measured after 20 mins by fluorescence spectrophotometric analysis relative to untreated control
Method in brief: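 Recombinant MAO-B is preincubated with inhibitor for 15 min at 37 °C without dialysis. It is then diluted two-fold by adding kynuramine (50 final) and incubated 20 min at 37 °C. 4-Hydroxyquinoline is measured fluorometrically. Residual rate is compared with control; triplicates, mean ± SD.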

Compound	pIC50 [1]	pIC50 [2]	Ratio IC50 [3]	Activity [4]	Activity [5]
O=[N+]([O-])/C=C/c1cccc(OCc2cccc(Br)c2)c1	6.58	5.18	25	–	–
Cc1cccc(COc2cccc(/C=C/[N+](=O)[O-])c2)c1	6.25	4.93	21	–	–
O=[N+]([O-])/C=C/c1cccc(OCc2ccc(Cl)cc2)c1	6.84	5.12	53	–	–
O=[N+]([O-])/C=C/c1cccc(OCc2ccc(C(F)(F)F)cc2)c1	6.97	5.18	62	–	–
O=[N+]([O-])/C=C/c1cccc(OCc2cccc(C(F)(F)F)c2)c1	6.56	5.06	32	–	–
Cc1ccc(COc2cccc(/C=C/[N+](=O)[O-])c2)cc1	6.72	5.03	49	–	–
O=[N+]([O-])/C=C/c1cccc(OCc2ccc(F)cc2)c1	7.41	5.19	166	38%	37%
O=[N+]([O-])/C=C/c1cccc(OCc2ccc(Br)cc2)c1	< 4.00	< 4.00	–	–	–
O=[N+]([O-])/C=C/c1cccc(OCc2cccc(Cl)c2)c1	6.98	5.45	34	–	–
O=[N+]([O-])/C=C/c1cccc(OCc2cccc(F)c2)c1	6.99	5.38	41	–	–
O=[N+]([O-])/C=C/c1cccc(OCc2ccccc2)c1	7.07	5.44	43	–	–
